Bioassay records deposited in PubChem BioAssay by Johns Hopkins Ion Channel Center.
This is a sample that favours compounds with a hit; in the whole collection about 3.5% have one here.
MrgX1 antag: human MrgX1 receptor antagonism, primary screen. MRGX1-HEK293 calcium flux, Fluo-4, BAM8-22 antagonism; active compounds read low. B-score at 10 µM. hit rate 1.3% among 310,000. AID 588676;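 active = calcium-response B-score plate-corrected more than 3 library SD below zero, starting fluorescence within 5 deviations, no agonist response on first addition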;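 also: peak minus trough fluorescence over baseline after final BAM8-22 challenge near maximal dose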
Target sequence (Q96LB2 whole entry, looked up): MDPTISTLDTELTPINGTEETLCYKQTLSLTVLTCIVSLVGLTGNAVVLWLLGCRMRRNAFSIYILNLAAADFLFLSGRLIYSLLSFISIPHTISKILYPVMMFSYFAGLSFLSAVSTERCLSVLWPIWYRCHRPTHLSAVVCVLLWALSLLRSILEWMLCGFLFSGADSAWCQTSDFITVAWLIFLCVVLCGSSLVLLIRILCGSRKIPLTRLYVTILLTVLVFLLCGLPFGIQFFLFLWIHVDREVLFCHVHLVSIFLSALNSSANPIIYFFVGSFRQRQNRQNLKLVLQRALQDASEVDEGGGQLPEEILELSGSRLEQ
MrgX1 agonist: agonists of human MrgX1 receptor; B-score at 10 µM; MrgX1-HEK293 cells, Fluo-4 calcium fluorescence, agonist mode; active compounds read high; hit rate 0.44% among 310,000; AID 588627;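 active = calcium response B-score plate-corrected fluorescence ratio at least 3 library SD, with starting fluorescence B-score inside 5 SD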
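Material – MrgX1-expressing HEK293 cells · Input – 15,000 cells seeded per well · Dosing – compound as first of three additions · Times – overnight seeding, then 1 h dark dye loading · Measured by – kinetic Fluo-4 NW fluorescence of intracellular calcium · Read-out – B-scored fluorescence response ratio · Benchmarks – positive and negative control wells on each plate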
RGS4 act: RGS4 potentiation or activation; HEK293 M3R/inducible RGS4, carbachol calcium flux Fluo4; active compounds read low; B-score at 10 µM; hit rate 0.92% among 310,000;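 active = B-score of the integrated calcium signal more than 4 SD below the library mean, with starting fluorescence not abnormally high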;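 also: negative B-score means reduced calcium response which marks RGS4 activation or potentiation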
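Detection: kinetic calcium fluorescence imaging with Fluo4-AM dye, 2 µM / Material: HEK293 cells with stable M3R and inducible RGS4 / Schedule: recording 10 s baseline at 1 Hz, 100 s post-agonist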
RGS4 block: inhibitors of human RGS4; P49798; HEK293 M3R/RGS4 inducible, Fluo-4 calcium flux; active compounds read high; triggered by carbachol at its EC20; B-score at 10 µM; hit rate 0.45% among 310,000;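 active = B-score, a plate-corrected calcium signal, over three deviations above library mean, with baseline fluorescence within five deviations of library mean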;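 also: RGS4 expression induced by doxycycline in cells with stable M3 receptor; B-score is computed from the integrated fluorescence ratio over baseline after carbachol; higher B-score means a larger calcium signal and so more RGS4 inhibition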
Target sequence (P49798 whole entry, looked up): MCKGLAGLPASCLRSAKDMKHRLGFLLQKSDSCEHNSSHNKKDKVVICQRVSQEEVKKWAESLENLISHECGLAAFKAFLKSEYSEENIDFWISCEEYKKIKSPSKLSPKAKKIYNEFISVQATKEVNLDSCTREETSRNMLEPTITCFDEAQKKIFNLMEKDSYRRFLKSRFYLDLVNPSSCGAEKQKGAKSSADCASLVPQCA
MrgX1 PAM: allosterically activates human MrgX1 receptor signaling. Q96LB2. MrgX1-HEK293, Fluo-4 calcium flux, FDSS; active compounds read high. B-score at 10 µM. hit rate 0.63% among 310,000. AID 588675;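 active = plate-corrected calcium response at least 3 library SD above typical, normal starting fluorescence, not activating the receptor alone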;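 also: compound read alongside a low EC10 to EC30 dose of BAM8-22 agonist; peak minus trough fluorescence over baseline measured at the second addition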
MrgX1 antag conf: reconfirmed antagonist of human MrgX1 receptor signaling. shares compounds with MrgX1 antag. MrgX1-HEK293, BAM8-22 calcium flux, Fluo-4; active compounds read low. remaining BAM8-22 calcium response % of control (active compounds read low), % at 10 µM. hit rate 19% among 2,300. AID 602420;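 active = remaining agonist calcium response no higher than 100% minus 3 SD of agonist-only control wells, with starting fluorescence near control levels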;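 also: agonist BAM8-22 given at a near maximal EC90 to ECmax level; peak minus minimum fluorescence divided by baseline after agonist addition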
HEK293 Ca flux: counter-screen for MrgX1 antagonists: effect in parental HEK293 cells; shares compounds with MrgX1 antag; Fluo-4 calcium fluorescence, FDSS; fluorescence ratio F(max-min)/F0 at 10 µM; hit rate 2% among 4,000; AID 624111;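 active = duplicate-averaged calcium fluorescence ratio at least three times the standard deviation of buffer wells, a nonspecific response in parental cells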
HEK293 Ca counter: MrgX1 allosteric activator counter-screen hit in parental HEK293 cells; hit rate 0.4% among 4,000; parental HEK293 calcium flux, Fluo-4 fluorescence ratio; active compounds read high; shares compounds with MrgX1 antag; AID 624114; fluorescence ratio F(max-min)/F0 at 10 µM;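 active = calcium fluorescence ratio, averaged over duplicates, at least 3 SD of the buffer-well ratio, meaning a nonspecific response in receptor-free cells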;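 also: untransfected parental HEK293 lacking MrgX1 used as counterscreen for MrgX1 allosteric activators; fluorescence change taken during the second addition on a kinetic imager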
HEK293 Ca cntr2: MrgX1 activator counter-screen hit in parental HEK293 cells. Fluo-4 calcium fluorescence (FDSS); active compounds read high. AID 624115. fluorescence ratio F(max-min)/F0 at 10 µM. hit rate 8.7% among 4,000. shares compounds with MrgX1 antag;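 active = calcium fluorescence ratio at least three times the spread of buffer wells, meaning a non-specific response in parental cells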
A number is an active result; i = inactive; nt = no result given.

SMILES	MrgX1 antag	MrgX1 agonist	RGS4 act	RGS4 block	MrgX1 PAM	MrgX1 antag conf	HEK293 Ca flux	HEK293 Ca counter	HEK293 Ca cntr2
CCOc1cc(N2CCOCC2)c(OCC)cc1NC(=O)COC(=O)COc1cc(C)cc(C)c1	i	i	i	i	i	nt	nt	nt	nt
CCOC(=O)C1=C(CS(=O)(=O)c2ccc(Cl)cc2)NC(=O)NC1c1ccc(O)c(OC)c1 (centres undefined)	i	i	i	i	i	nt	nt	nt	nt
Cc1ccc(NS(=O)(=O)c2ccc(OCC(N)=O)cc2)cc1	-9.4	i	i	i	i	i	i	i	i
O=C(CCSc1ccccc1)NC1CCCC1	-8.8	i	i	i	i	i	i	i	i
CCN1C(=O)C(O)(CC(=O)/C=C/C=C/c2ccccc2)c2ccccc21 (centres undefined)	i	i	i	i	i	nt	nt	nt	nt
Cc1ccc(C2CC(=O)Nc3sc(C(N)=O)c(N)c32)cc1 (centres undefined)	i	i	i	i	i	nt	nt	nt	nt
COc1ccccc1NC(=S)NCCc1c[nH]c2ccccc12	-5.6	i	i	i	i	i	i	i	i
O=C(OCc1nnc(-c2ccccc2)o1)C1CC(=O)N(Cc2ccco2)C1 (centres undefined)	-5	i	i	i	i	i	i	i	i
O=C(NCCN1CCOCC1)c1ccc2c(c1)ncn2C1CCCCC1	-6.8	i	i	i	i	i	i	i	i
Cc1cc(NC(=O)CCCC(=O)O)nc(C)n1	-6.42	i	i	i	i	i	i	i	i
COC(=O)Cc1nnc(SCC(=O)Nc2ccccc2)c2ccccc12	i	i	i	i	i	nt	nt	nt	nt
COC(=O)c1ccc(NN=Nc2ccc(C)cc2)cc1	i	i	i	i	i	nt	nt	nt	nt
Clc1c(Cl)c(Cl)c2n[nH]nc2c1Cl	-7	i	i	i	i	i	i	i	i
O=C(CCC(=O)Nc1ccc(F)cc1)N/N=C/c1ccncc1	i	i	i	i	i	nt	nt	nt	nt
O=C(CCc1ccccc1)NCc1ccc(F)cc1	i	i	i	i	i	nt	nt	nt	nt
COCC(=O)OCn1nnc2ccccc2c1=O	i	i	i	i	i	nt	nt	nt	nt
O=C(c1ccc(Br)o1)N1CCN(C23CC4CC(CC(C4)C2)C3)CC1	-5	i	i	i	i	i	i	i	i
CCCn1c(=O)c(C(=O)NCCc2ccccc2)c(O)c2ccccc21	i	i	i	i	i	nt	nt	nt	nt
CCOC(=O)c1nnn(-c2nonc2-n2cccc2)c1CCl	i	i	i	i	i	nt	nt	nt	nt
CCOc1ccc(/C=C2\SC(=S)N(N3C(=O)C4CC4C3=O)C2=O)cc1 (centres undefined)	i	i	i	i	i	nt	nt	nt	nt
Cc1cc(=O)oc2c(C(=O)/C=C/c3ccccc3)c(O)ccc12	i	i	i	i	i	nt	nt	nt	nt
Cc1nc2c(C)cccn2c1/C(O)=C1\C(=O)C(=O)N(CCN(C)C)C1c1ccncc1 (centres undefined)	i	i	i	i	i	nt	nt	nt	nt
C=C1c2ccccc2NC(=O)N1c1ccc(C)cc1	-8.7	i	i	i	i	i	i	i	i
Nc1ncnc2nc(SCC(=O)N3CCN(c4ccccc4)CC3)[nH]c12	-4.7	i	i	i	i	i	i	i	i
CC(C)CCOc1cccc(OCC(=O)N(C)C2CCS(=O)(=O)C2)c1 (centres undefined)	i	i	i	i	i	nt	nt	nt	nt
SMILES	MrgX1 antag	MrgX1 agonist	RGS4 act	RGS4 block	MrgX1 PAM	MrgX1 antag conf	HEK293 Ca flux	HEK293 Ca counter	HEK293 Ca cntr2
CSc1cccc(CN2CCN(Cc3ccccc3)C(CCO)C2)c1 (centres undefined)	-5.2	i	i	i	i	83%	i	i	i
CN(CCCOc1ccccc1Br)Cc1ccccc1	-6	i	i	i	i	i	i	i	i
Cc1ccccc1Cn1cnc2c(oc3ccccc32)c1=O	i	i	i	i	i	nt	nt	nt	nt
COc1ccc(/C(O)=C2/C(=O)C(=O)N(CCN3CCOCC3)C2c2ccccn2)cc1OC (centres undefined)	i	i	i	i	i	nt	nt	nt	nt
O=C(CCc1nc2ccccc2c(=O)[nH]1)Nc1ccccc1N1CCCC1	i	i	i	i	i	nt	nt	nt	nt
CCn1c(COc2ccc(OC)cc2)nc2ccccc21	i	i	i	i	i	nt	nt	nt	nt
CCOC(=O)C1CCCN(S(=O)(=O)c2nc3nc(C)cc(C)n3n2)C1 (centres undefined)	-5.8	i	i	i	i	i	i	i	i
O=C(CC(=O)Nc1nc(C23CC4CC(CC(C4)C2)C3)cs1)NCCO	-5.7	i	i	i	i	65%	i	i	i
COc1cc(OC)c(/C=N/n2c(C)nnc2C)c(OC)c1	-4.8	i	i	i	i	i	i	i	i
CCOc1nc(NCCc2ccc(OC)c(OC)c2)nc(NC(C)(C)CO)n1	i	i	i	i	i	nt	nt	nt	nt
COc1ccc2c(CC(=O)NCCN3C(=O)S/C(=C\c4cccnc4)C3=O)coc2c1	i	i	i	i	i	nt	nt	nt	nt
CC(C)NCc1nnc(-c2ccc(Cl)cc2)o1	i	i	i	i	i	nt	nt	nt	nt
COc1ccc(N(CC(=O)NCc2ccc(C)cc2)S(=O)(=O)c2c(C)nn(C)c2C)cc1	i	i	i	i	i	nt	nt	nt	nt
CC1CCCN(C(=O)C2c3ccccc3C(=O)N3CCc4ccccc4C23)C1 (centres undefined)	-5.5	i	i	i	i	i	i	i	i
CSc1cccc(NC(=O)C2CCCN(S(=O)(=O)c3ccc(F)cc3)C2)c1 (centres undefined)	-6.5	i	i	i	i	67%	i	i	i
COc1ccccc1C(=O)Nc1ccnn1C1CCN(C(=O)c2ccoc2)CC1	-6	i	i	i	i	i	i	i	i
COCCN(C(=O)CCl)C(C(=O)NC1CCCCC1)c1ccccc1C (centres undefined)	i	i	i	i	i	nt	nt	nt	nt
COc1ccc(OC)c(NC(=O)C23CC4CC(C2)CC(n2cnc(Br)n2)(C4)C3)c1	-5.2	i	i	i	i	i	i	i	i
COc1ccc(-n2c(CNC(=O)c3cccs3)n[nH]c2=S)cc1	-4.8	i	i	i	i	i	i	i	i
O=C(CSCc1nc2ccccc2[nH]1)Nc1ccc2ccccc2c1	-4.9	i	i	i	i	i	i	i	i
O=C(O)CCC(=O)NCc1ccc(F)cc1	-6.3	i	i	i	i	i	i	i	i
CC(C)c1ccccc1NC(=O)C1CC(=O)N(C2CCCC2)C1 (centres undefined)	-5.1	i	i	i	i	i	i	i	i
CCOc1cc(/C=C2\N=C(SCC)SC2=O)cc([N+](=O)[O-])c1OC(C)=O	i	i	i	i	i	nt	nt	nt	nt
Cc1cccc(N(C)S(=O)(=O)c2cc3c(cc2C)n(C)c(=O)c(=O)n3C)c1	-4.7	i	i	i	i	i	i	i	i
